# Active and inactive are the calls of the source. The calls are words filed in the database; no cut-off is given here.
# Experiments:
# [1] = target: Angiotensin-converting enzyme 2 (Homo sapiens) (UniProt Q9BYF1); experiment: Inhibition of human recombinant ACE2 at 200 uM by HxBPyne probe-based competitive activity based protein profiling assay in presence of 200 uM HxBpane competitor
# In short: (§1)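 Metalloprotease at 1.6 μM final in PBS, without liver proteome. HxBPyne probe cocktail 20 μM final, with inhibitor 200 μM or DMSO. Preincubated 30 min on ice, then irradiated 365 nm for 1 h on ice. Rhodamine-azide click chemistry, then SDS-PAGE and in-gel fluorescence scanning. Integrated band intensity expressed as % of DMSO control.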
# [2] = target: Disintegrin and metalloproteinase domain-containing protein 17 (Homo sapiens) (UniProt P78536); experiment: Inhibition of human recombinant ADAM17 at 200 uM by HxBPyne probe-based competitive activity based protein profiling assay in presence of 5 uM HxBpane competitor
# In short: (§2)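 Recombinant enzyme at 0.5 μM final in mouse liver soluble proteome (1 mg protein/mL in PBS). HxBPyne probe cocktail 0.5 μM total final, with inhibitor 200 μM or DMSO. Preincubated 30 min on ice, then UV 365 nm for 1 h on ice. Rhodamine-azide click chemistry, 1 h RT in dark. SDS-PAGE with in-gel fluorescence; band intensity given as % of DMSO control.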
# [3] = target: Matrix metalloproteinase-14 (Homo sapiens) (UniProt P50281); experiment: Inhibition of human recombinant MMP14 at 200 uM by HxBPyne probe-based competitive activity based protein profiling assay in presence of 5 uM HxBpane competitor; in short: as §2
# [4] = target: Macrophage metalloelastase (Homo sapiens) (UniProt P39900); experiment: Inhibition of human recombinant MMP12 at 200 uM by HxBPyne probe-based competitive activity based protein profiling assay in presence of 5 uM HxBpane competitor; in short: as §2
# [5] = target: A disintegrin and metalloproteinase with thrombospondin motifs 4 (Homo sapiens) (UniProt O75173); experiment: Inhibition of human recombinant ADAMTS4 at 200 uM by HxBP-Rh probe-based competitive activity based protein profiling assay in presence of 200 uM HxBP-alkyne
# In short: (§3)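 Enzyme 0.5 μM final, in PBS (ADAMTS4, neprilysin) or in 1 mg/mL mouse liver soluble proteome (MMP9). HxBP-Rh probe 0.5 μM final with 200 μM inhibitor or DMSO. Preincubated 30 min on ice, UV 365 nm 1 h on ice. Deglycosylated with PNGase F, then SDS-PAGE with fluorescence scanning. Activity given relative to DMSO control.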
# [6] = target: 72 kDa type IV collagenase (Homo sapiens) (UniProt P08253); experiment: Inhibition of human recombinant MMP2 at 200 uM by HxBPyne probe-based competitive activity based protein profiling assay in presence of 5 uM HxBpane competitor; in short: as §2
# [7] = target: Endoplasmic reticulum aminopeptidase 2 (Homo sapiens) (UniProt Q6P179); experiment: Inhibition of human recombinant L-RAP at 200 uM by HxBPyne probe-based competitive activity based protein profiling assay in presence of 5 uM HxBpane competitor; in short: as §2
# [8] = target: Matrix metalloproteinase-9 (Homo sapiens, UniProt P14780); experiment: Inhibition of human recombinant MMP9 at 200 uM by HxBP-Rh probe-based competitive activity based protein profiling assay in presence of 200 uM HxBP-alkyne; in short: as §3
# [9] = target: T1, Collagenase 3 (Homo sapiens, UniProt P45452); experiment: Inhibition of human recombinant MMP13 by fluorogenic substrate assay
# [10] = target: Endoplasmic reticulum aminopeptidase 1 (Homo sapiens) (UniProt Q9NZ08); experiment: Inhibition of human recombinant PILS-AP at 200 uM by HxBPyne probe-based competitive activity based protein profiling assay in presence of 5 uM HxBpane competitor; in short: as §2
# [11] = target: T1, Collagenase 3; experiment: Inhibition of human recombinant MMP13 by HxBPyne probe-based competitive activity based protein profiling assay
# [12] = target: Methionine aminopeptidase 2 (Homo sapiens) (UniProt P50579); experiment: Inhibition of human recombinant METAP2 at 200 uM by HxBPyne probe-based competitive activity based protein profiling assay in presence of 200 uM HxBpane competitor; in short: as §1
# [13] = target: Neutrophil collagenase (Homo sapiens, UniProt P22894); experiment: Inhibition of human recombinant MMP8 at 200 uM by HxBPyne probe-based competitive activity based protein profiling assay in presence of 5 uM HxBpane competitor; in short: as §2
# [14] = target: Neprilysin (Homo sapiens) (UniProt P08473); experiment: Inhibition of human recombinant neprilysin at 200 uM by HxBP-Rh probe-based competitive activity based protein profiling assay in presence of 200 uM HxBP-alkyne; in short: as §3
# [15] = target: T2, Disintegrin and metalloproteinase domain-containing protein 8 (Homo sapiens) (UniProt P78325); experiment: Inhibition of human recombinant ADAM8 at 200 uM by HxBPyne probe-based competitive activity based protein profiling assay in presence of 5 uM HxBpane competitor; in short: as §2
# T2 sequence (whole entry): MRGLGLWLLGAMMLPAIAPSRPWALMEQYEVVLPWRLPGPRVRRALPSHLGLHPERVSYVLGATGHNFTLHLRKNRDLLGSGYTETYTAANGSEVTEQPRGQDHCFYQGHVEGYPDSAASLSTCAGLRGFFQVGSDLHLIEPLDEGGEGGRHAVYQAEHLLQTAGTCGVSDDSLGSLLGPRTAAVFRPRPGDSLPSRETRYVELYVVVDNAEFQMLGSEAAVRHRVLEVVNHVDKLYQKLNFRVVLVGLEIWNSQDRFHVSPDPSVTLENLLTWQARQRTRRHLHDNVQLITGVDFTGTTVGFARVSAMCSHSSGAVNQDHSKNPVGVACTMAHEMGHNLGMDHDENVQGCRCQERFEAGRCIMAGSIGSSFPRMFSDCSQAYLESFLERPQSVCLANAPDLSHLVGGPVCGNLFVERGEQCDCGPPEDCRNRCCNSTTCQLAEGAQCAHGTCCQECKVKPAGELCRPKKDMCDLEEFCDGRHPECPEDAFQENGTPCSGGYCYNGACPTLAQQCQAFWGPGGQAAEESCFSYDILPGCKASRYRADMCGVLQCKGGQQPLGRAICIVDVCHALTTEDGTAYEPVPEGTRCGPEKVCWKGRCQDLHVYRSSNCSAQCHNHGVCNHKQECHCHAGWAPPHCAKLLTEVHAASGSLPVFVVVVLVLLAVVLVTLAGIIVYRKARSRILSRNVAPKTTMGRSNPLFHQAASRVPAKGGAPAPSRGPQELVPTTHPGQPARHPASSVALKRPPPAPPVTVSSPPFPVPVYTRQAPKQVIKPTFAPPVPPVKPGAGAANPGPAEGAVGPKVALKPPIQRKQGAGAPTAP
# [16] = target: Interstitial collagenase (Homo sapiens) (UniProt P03956); experiment: Inhibition of human recombinant MMP1 at 200 uM by HxBPyne probe-based competitive activity based protein profiling assay in presence of 5 uM HxBpane competitor; in short: as §2
# [17] = target: A disintegrin and metalloproteinase with thrombospondin motifs 1 (Homo sapiens) (UniProt Q9UHI8); experiment: Inhibition of human recombinant ADAMTS1 at 200 uM by HxBPyne probe-based competitive activity based protein profiling assay in presence of 5 uM HxBpane competitor; in short: as §2
# Chain of Methionine aminopeptidase 2 (Homo sapiens) (P50579 2-478 limits assumed): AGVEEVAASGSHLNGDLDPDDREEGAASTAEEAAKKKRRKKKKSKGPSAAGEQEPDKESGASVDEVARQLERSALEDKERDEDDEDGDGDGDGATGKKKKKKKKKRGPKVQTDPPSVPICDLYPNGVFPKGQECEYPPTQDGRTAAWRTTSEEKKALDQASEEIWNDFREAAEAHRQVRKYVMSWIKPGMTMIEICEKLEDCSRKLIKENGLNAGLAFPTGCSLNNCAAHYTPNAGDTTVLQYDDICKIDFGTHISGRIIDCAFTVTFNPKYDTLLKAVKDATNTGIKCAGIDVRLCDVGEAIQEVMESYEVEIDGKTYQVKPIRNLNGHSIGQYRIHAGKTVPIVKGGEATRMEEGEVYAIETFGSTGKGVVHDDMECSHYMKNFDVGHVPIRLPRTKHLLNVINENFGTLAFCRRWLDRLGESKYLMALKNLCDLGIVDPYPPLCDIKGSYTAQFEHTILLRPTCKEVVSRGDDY
# Chain of Interstitial collagenase (Homo sapiens) (P03956 whole entry): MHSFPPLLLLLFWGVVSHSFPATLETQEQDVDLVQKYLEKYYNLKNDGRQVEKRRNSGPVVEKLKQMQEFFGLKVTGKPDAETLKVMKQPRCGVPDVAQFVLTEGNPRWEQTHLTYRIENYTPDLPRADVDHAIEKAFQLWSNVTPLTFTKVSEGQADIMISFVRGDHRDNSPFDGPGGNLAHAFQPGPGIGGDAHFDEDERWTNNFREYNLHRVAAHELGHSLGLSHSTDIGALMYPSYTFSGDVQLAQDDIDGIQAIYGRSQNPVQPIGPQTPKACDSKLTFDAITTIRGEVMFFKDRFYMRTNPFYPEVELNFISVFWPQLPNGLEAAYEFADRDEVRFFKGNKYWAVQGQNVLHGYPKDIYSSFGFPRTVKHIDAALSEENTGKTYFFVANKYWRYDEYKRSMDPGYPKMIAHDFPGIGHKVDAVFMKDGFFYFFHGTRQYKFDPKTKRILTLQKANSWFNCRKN
# Chain of Disintegrin and metalloproteinase domain-containing protein 17 (Homo sapiens) (P78536 whole entry, the tested form may be a part): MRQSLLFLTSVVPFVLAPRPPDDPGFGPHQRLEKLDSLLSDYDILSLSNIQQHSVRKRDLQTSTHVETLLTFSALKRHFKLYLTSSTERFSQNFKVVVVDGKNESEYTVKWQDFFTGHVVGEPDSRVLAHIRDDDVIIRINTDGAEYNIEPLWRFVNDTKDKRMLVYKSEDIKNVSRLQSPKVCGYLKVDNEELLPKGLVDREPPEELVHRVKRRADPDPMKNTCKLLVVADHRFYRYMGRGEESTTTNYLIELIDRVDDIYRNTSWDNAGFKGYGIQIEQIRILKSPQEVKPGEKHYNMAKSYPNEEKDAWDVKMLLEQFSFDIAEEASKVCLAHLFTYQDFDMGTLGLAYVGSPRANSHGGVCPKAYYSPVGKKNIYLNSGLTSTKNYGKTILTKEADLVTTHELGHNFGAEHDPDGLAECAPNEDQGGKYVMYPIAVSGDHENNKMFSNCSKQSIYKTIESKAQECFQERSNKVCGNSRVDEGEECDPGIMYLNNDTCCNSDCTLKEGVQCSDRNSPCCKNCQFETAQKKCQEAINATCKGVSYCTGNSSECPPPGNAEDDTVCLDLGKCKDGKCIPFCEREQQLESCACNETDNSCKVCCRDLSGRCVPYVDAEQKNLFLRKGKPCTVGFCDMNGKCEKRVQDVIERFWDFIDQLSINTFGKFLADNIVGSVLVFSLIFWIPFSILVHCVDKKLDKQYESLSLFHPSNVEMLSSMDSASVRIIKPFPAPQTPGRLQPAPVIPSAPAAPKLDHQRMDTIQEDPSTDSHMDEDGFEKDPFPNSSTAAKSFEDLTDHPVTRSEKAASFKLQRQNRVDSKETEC
# Chain of Angiotensin-converting enzyme 2 (Homo sapiens) (Q9BYF1 18-805 limits assumed): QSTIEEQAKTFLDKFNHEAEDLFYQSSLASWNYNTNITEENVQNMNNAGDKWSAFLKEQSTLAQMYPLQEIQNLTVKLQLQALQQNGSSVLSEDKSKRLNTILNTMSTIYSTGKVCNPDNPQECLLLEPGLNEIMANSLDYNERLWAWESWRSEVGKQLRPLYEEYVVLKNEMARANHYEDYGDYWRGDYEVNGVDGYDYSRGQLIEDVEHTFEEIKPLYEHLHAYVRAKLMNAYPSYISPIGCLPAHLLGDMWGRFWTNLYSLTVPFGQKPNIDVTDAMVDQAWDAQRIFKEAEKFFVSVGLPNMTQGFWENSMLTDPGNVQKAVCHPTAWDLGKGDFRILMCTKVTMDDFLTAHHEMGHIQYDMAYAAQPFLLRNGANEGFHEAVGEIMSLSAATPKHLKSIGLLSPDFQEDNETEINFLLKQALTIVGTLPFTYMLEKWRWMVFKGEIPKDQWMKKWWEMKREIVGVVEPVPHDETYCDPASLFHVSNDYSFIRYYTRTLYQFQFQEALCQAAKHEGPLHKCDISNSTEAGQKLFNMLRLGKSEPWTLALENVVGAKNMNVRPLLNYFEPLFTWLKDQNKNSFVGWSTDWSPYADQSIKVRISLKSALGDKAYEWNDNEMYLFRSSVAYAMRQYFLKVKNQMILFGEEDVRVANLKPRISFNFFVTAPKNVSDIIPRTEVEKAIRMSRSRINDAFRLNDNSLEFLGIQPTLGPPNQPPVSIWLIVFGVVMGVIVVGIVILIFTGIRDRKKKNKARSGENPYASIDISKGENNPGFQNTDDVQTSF
# Chain of 72 kDa type IV collagenase (Homo sapiens) (P08253 110-660 limits assumed): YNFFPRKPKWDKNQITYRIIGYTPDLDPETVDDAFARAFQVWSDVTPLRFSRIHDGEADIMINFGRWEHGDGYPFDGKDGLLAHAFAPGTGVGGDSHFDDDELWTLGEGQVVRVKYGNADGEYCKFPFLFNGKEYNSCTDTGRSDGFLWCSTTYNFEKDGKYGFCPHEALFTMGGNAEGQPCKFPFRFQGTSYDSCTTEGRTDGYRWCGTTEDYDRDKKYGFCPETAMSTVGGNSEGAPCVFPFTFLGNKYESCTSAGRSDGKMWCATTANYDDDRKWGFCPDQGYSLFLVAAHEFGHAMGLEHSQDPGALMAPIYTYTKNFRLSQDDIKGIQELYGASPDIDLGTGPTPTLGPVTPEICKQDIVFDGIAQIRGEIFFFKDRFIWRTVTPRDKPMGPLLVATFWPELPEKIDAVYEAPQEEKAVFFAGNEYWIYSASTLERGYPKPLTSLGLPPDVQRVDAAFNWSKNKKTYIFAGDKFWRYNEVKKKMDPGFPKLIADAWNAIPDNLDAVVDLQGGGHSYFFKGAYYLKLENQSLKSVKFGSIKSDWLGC
# Chain of Endoplasmic reticulum aminopeptidase 1 (Homo sapiens) (Q9NZ08 whole entry): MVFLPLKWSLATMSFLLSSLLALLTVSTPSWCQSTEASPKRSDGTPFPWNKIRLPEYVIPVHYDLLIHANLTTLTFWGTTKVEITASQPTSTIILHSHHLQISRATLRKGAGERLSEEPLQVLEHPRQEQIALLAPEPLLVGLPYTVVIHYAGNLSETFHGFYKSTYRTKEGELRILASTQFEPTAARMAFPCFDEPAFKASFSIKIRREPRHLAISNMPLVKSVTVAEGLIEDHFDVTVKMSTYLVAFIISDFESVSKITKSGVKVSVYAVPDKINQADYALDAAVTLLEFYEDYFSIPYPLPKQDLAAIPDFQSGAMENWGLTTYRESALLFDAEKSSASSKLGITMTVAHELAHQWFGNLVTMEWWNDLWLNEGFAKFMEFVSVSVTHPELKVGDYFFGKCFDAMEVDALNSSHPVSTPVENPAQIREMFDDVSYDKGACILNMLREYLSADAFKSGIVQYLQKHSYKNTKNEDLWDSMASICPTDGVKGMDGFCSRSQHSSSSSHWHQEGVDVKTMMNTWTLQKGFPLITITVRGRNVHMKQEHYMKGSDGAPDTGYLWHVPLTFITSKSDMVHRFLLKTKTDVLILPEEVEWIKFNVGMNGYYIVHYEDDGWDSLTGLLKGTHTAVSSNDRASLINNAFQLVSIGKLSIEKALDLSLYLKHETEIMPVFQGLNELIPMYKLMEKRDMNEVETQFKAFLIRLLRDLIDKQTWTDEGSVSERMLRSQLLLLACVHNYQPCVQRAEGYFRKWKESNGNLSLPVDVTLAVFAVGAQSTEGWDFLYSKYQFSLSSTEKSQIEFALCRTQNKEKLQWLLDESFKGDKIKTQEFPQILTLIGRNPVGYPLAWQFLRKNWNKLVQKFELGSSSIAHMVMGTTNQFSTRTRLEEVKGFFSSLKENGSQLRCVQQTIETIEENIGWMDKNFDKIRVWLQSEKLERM
# Chain of Matrix metalloproteinase-9 (P14780 whole entry): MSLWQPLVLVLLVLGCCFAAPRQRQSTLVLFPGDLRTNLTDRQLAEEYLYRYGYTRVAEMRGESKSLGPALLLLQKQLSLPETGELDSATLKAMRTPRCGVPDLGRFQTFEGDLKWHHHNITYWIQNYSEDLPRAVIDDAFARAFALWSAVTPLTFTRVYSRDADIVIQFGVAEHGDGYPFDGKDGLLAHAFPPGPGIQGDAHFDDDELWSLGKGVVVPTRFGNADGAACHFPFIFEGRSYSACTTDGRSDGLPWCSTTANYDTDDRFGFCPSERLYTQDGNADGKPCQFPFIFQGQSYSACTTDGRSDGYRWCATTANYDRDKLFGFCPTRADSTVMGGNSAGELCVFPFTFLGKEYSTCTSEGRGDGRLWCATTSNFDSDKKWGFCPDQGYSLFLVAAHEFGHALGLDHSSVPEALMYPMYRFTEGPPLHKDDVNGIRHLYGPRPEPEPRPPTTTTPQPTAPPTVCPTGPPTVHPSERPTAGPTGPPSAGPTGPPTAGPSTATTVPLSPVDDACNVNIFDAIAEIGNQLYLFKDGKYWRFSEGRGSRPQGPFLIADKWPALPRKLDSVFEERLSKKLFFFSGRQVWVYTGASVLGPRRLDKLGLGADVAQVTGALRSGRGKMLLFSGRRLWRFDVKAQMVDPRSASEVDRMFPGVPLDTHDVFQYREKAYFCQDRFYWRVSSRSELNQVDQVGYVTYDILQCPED
Activity [1],Activity [2],Activity [3],Activity [4],Activity [5],Activity [6],Activity [7],Activity [8],IC50 [9] [nM],Activity [10],IC50 [11] [µM],Activity [12],Activity [13],Activity [14],Activity [15],Activity [16],Activity [17],Compound
inactive,inactive,inactive,inactive,inactive,inactive,inactive,inactive,920,inactive,3.8,inactive,inactive,inactive,inactive,inactive,inactive,Oc1nc(SCc2ccc(Cl)cc2)nc2c1CCC2
inactive,inactive,inactive,inactive,inactive,inactive,inactive,inactive,1600,inactive,20,inactive,inactive,inactive,inactive,inactive,inactive,COc1ccc(CSc2nc(C)cc(O)n2)cc1
